Assay results as given in ChEMBL document CHEMBL1157304, “Sesquiterpene lactones from Inula britannica and their cytotoxic and apoptotic effects on human cancer cell lines” (J Nat Prod, 2006).

Experiments:
HL-60 [1] = assay: Cytotoxicity against human HL60 cells after 24 hrs by trypan blue exclusion assay; type: functional, cell-based; details: HL-60, 24 h
Summary of the method: (§1)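 Cells grown at 37 °C, 5% CO2; RPMI for COLO 205, HT-29 and HL-60, DMEM/F12 for AGS, each with 10% heat-inactivated FBS, penicillin/streptomycin and 2 mM L-glutamine. Compounds in DMSO (vehicle control 0.01% DMSO) tested at 5–100 μM for 24 h. Cells diluted 1:1 with 0.5% trypan blue. Unstained cells counted by hemocytometer and expressed as % viable. Three samples per group, mean ± SE.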

AGS [2] = assay: Induction of apoptosis in human AGS cells at 25 uM after 24 hrs by FACS; type: functional
Summary of the method: (§2)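 2 × 10^5 cells plated in 60 mm dishes and incubated 24 h, then treated for 24 h with compound in DMSO. Cells harvested, washed in PBS and fixed overnight in ice-cold ethanol at −20 °C. Pellets held 30 min at 37 °C in 0.5% Triton X-100/PBS with 0.5 μg/mL RNase. Propidium iodide (50 μg/mL) added, 30 min on ice. Sub-G1 fraction read by FACScan flow cytometry. n=3, mean ± SE.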

HT-29 [3] = assay: Induction of apoptosis in human HT29 cells at 10 uM after 24 hrs by FACS; type: functional; summary of the method: as §2
HL-60 [4] = assay: Induction of apoptosis in human HL60 cells at 50 uM after 24 hrs by FACS; type: functional; summary of the method: as §2
COLO 205 [5] = assay: Cytotoxicity against human COLO205 cells after 24 hrs by trypan blue exclusion assay; type: functional, cell-based; details: COLO 205, 24 h; summary of the method: as §1
AGS [6] = assay: Induction of apoptosis in human AGS cells at 100 uM after 24 hrs by FACS; type: functional; summary of the method: as §2
AGS [7] = assay: Induction of apoptosis in human AGS cells at 10 uM after 24 hrs by FACS; type: functional; summary of the method: as §2
HT-29 [8] = assay: Induction of apoptosis in human HT29 cells at 25 uM after 24 hrs by FACS; type: functional; summary of the method: as §2
HL-60 [9] = assay: Induction of apoptosis in human HL60 cells at 100 uM after 24 hrs by FACS; type: functional; summary of the method: as §2
HT-29 [10] = assay: Cytotoxicity against human HT29 cells after 24 hrs by trypan blue exclusion assay; type: functional, cell-based; details: HT-29, 24 h; summary of the method: as §1
HT-29 [11] = assay: Induction of apoptosis in human HT29 cells at 100 uM after 24 hrs by FACS; type: functional; summary of the method: as §2
COLO 205 [12] = assay: Induction of apoptosis in human COLO205 cells at 10 uM after 24 hrs by FACS; type: functional; summary of the method: as §2
HT-29 [13] = assay: Induction of apoptosis in human HT29 cells at 5 uM after 24 hrs by FACS; type: functional; summary of the method: as §2
HL-60 [14] = assay: Induction of apoptosis in human HL60 cells at 5 uM after 24 hrs by FACS; type: functional; summary of the method: as §2
COLO 205 [15] = assay: Induction of apoptosis in human COLO205 cells at 100 uM after 24 hrs by FACS; type: functional; summary of the method: as §2
AGS [16] = assay: Cytotoxicity against human AGS cells after 24 hrs by trypan blue exclusion assay; type: functional, cell-based; summary of the method: as §1
COLO 205 [17] = assay: Induction of apoptosis in human COLO205 cells at 25 uM after 24 hrs by FACS; type: functional; summary of the method: as §2
HL-60 [18] = assay: Induction of apoptosis in human HL60 cells at 10 uM after 24 hrs by FACS; type: functional; summary of the method: as §2
COLO 205 [19] = assay: Induction of apoptosis in human COLO205 cells at 5 uM after 24 hrs by FACS; type: functional; summary of the method: as §2
AGS [20] = assay: Induction of apoptosis in human AGS cells at 5 uM after 24 hrs by FACS; type: functional; summary of the method: as §2
HT-29 [21] = assay: Induction of apoptosis in human HT29 cells at 50 uM after 24 hrs by FACS; type: functional; summary of the method: as §2
HL-60 [22] = assay: Induction of apoptosis in human HL60 cells at 25 uM after 24 hrs by FACS; type: functional; summary of the method: as §2
AGS [23] = assay: Induction of apoptosis in human AGS cells at 50 uM after 24 hrs by FACS; type: functional; summary of the method: as §2
COLO 205 [24] = assay: Induction of apoptosis in human COLO205 cells at 50 uM after 24 hrs by FACS; type: functional; summary of the method: as §2

C=C1C(=O)O[C@H]2/C=C(\C)CC/C=C(\C)C[C@H](OC(C)=O)[C@@H]12 [ACETYL NEOBRITANNILACTONE B]
IC50 (HL-60 [1]): 16.2 µM
Activity (AGS [2]): 9.89%
Activity (HT-29 [3]): 47.56%
Activity (HL-60 [4]): 97.74%
IC50 (COLO 205 [5]): 14.7 µM
Activity (AGS [6]): 43.11%
Activity (AGS [7]): 7.87%
Activity (HT-29 [8]): 69.7%
Activity (HL-60 [9]): 98.05%
IC50 (HT-29 [10]): 57 µM
Activity (HT-29 [11]): 82.47%
Activity (COLO 205 [12]): 34.72%
Activity (HT-29 [13]): 20.38%
Activity (HL-60 [14]): 22.93%
Activity (COLO 205 [15]): 98.66%
IC50 (AGS [16]): 5.4 µM
Activity (COLO 205 [17]): 76.87%
Activity (HL-60 [18]): 39.71%
Activity (COLO 205 [19]): 15.47%
Activity (AGS [20]): 6.16%
Activity (HT-29 [21]): 81.43%
Activity (HL-60 [22]): 95.17%
Activity (AGS [23]): 13.64%
Activity (COLO 205 [24]): 96.92%

C=C1C(=O)O[C@@H]2CC(C)=C([C@@H](C)CCCO)[C@H](O)[C@H]12 [BRITANNILACTONE]
IC50 (HL-60 [1]): > 100 µM
Activity (AGS [2]): 10.16%
Activity (HT-29 [3]): 6.16%
Activity (HL-60 [4]): 8.01%
IC50 (COLO 205 [5]): > 100 µM
Activity (AGS [6]): 10.37%
Activity (AGS [7]): 10.37%
Activity (HT-29 [8]): 6.49%
Activity (HL-60 [9]): 12.83%
IC50 (HT-29 [10]): > 100 µM
Activity (HT-29 [11]): 7.55%
Activity (COLO 205 [12]): 12.28%
Activity (HT-29 [13]): 5.75%
Activity (HL-60 [14]): 7.22%
Activity (COLO 205 [15]): 28.31%
IC50 (AGS [16]): > 100 µM
Activity (COLO 205 [17]): 12.79%
Activity (HL-60 [18]): 5.64%
Activity (COLO 205 [19]): 11.9%
Activity (AGS [20]): 7.93%
Activity (HT-29 [21]): 6.59%
Activity (HL-60 [22]): 5.24%
Activity (AGS [23]): 8.97%
Activity (COLO 205 [24]): 15.54%

CC(=O)OCCC[C@H](C)C1=C[C@@H]2[C@H](C)C(=O)O[C@@H]2C[C@@]1(C)O [NEOBRITANNILACTONE A]
IC50 (HL-60 [1]): 85.8 µM
Activity (AGS [2]): 10.57%
Activity (HT-29 [3]): 4.24%
Activity (HL-60 [4]): 6.63%
IC50 (COLO 205 [5]): 97.9 µM
Activity (AGS [6]): 9.81%
Activity (AGS [7]): 9.83%
Activity (HT-29 [8]): 5.17%
Activity (HL-60 [9]): 16.31%
IC50 (HT-29 [10]): > 100 µM
Activity (HT-29 [11]): 7.73%
Activity (COLO 205 [12]): 6.51%
Activity (HT-29 [13]): 3.94%
Activity (HL-60 [14]): 6.68%
Activity (COLO 205 [15]): 25.5%
IC50 (AGS [16]): > 100 µM
Activity (COLO 205 [17]): 4.28%
Activity (HL-60 [18]): 6.31%
Activity (COLO 205 [19]): 4.08%
Activity (AGS [20]): 9.23%
Activity (HT-29 [21]): 4.09%
Activity (HL-60 [22]): 6.19%
Activity (AGS [23]): 9.41%
Activity (COLO 205 [24]): 5.44%

C=C1C(=O)O[C@H]2/C=C(\C)CC/C=C(\C)C[C@H](O)[C@@H]12 [NEOBRITANNILACTONE B]
IC50 (HL-60 [1]): 27.4 µM
Activity (AGS [2]): 11.78%
Activity (HT-29 [3]): 24.46%
Activity (HL-60 [4]): 96.94%
IC50 (COLO 205 [5]): 14.3 µM
Activity (AGS [6]): 19.22%
Activity (AGS [7]): 8.66%
Activity (HT-29 [8]): 66.54%
Activity (HL-60 [9]): 98.29%
IC50 (HT-29 [10]): 56.1 µM
Activity (HT-29 [11]): 87.02%
Activity (COLO 205 [12]): 14.12%
Activity (HT-29 [13]): 13.58%
Activity (HL-60 [14]): 9.82%
Activity (COLO 205 [15]): 96.81%
IC50 (AGS [16]): 21.4 µM
Activity (COLO 205 [17]): 41.62%
Activity (HL-60 [18]): 21.93%
Activity (COLO 205 [19]): 10.73%
Activity (AGS [20]): 9.55%
Activity (HT-29 [21]): 82.27%
Activity (HL-60 [22]): 77.57%
Activity (AGS [23]): 15.95%
Activity (COLO 205 [24]): 89.11%
